Experiment [1] is described as follows: Activation of NAADP receptor in Strongylocentrotus purpuratus egg homogenates assessed as Ca2+ release by Fluo-3 dye based fluorometric assay. An outline of the steps: (§1)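 Egg homogenate microsomes from S. purpuratus loaded with Ca2+ in presence of ATP and 3 μM fluo-3; analogue added at a range of concentrations and released Ca2+ read as fluorescence increase (excitation 490 nm, emission 535 nm) on a plate reader; pH 7.2; triplicate; EC50 from concentration–response; fold values relative to NAADP.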

The subject of experiment [2] is Strongylocentrotus purpuratus. As to the kind of experiment: Desensitization of NAADP receptor in Strongylocentrotus purpuratus egg homogenates assessed as inhibition of NAADP-induced Ca2+ release pre-treated for 7 mins before NAADP addition by Fluo-3 dye based fluorometric assay relative to NAADP. The essentials:
(§2)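 S. purpuratus egg homogenates pretreated 7 min with varying analogue concentrations, then challenged with saturating NAADP (1 μM); Ca2+ release read by fluo-3 fluorescence (ex 490/em 535 nm); IC50 for inhibition of release from concentration–response, triplicate, reported ± SEM with n; fold values relative to NAADP.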

In experiment [3] the test system is Strongylocentrotus purpuratus. Briefly: Activation of NAADP receptor in Strongylocentrotus purpuratus egg homogenates assessed as Ca2+ release by Fluo-3 dye based fluorometric assay relative to NAADP. An outline of the steps: as §1
Experiment [4] can be described thus: Desensitization of NAADP receptor in Strongylocentrotus purpuratus egg homogenates assessed as inhibition of NAADP-induced Ca2+ release pre-treated for 7 mins before NAADP addition by Fluo-3 dye based fluorometric assay. An outline of the steps:
as §2

A short description of experiment [5]: Displacement of [32P]NAADP from NAADP receptor in Strongylocentrotus purpuratus egg homogenates incubated for 90 mins by liquid scintillation counting method. The essentials:
(§3)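 Competition binding in filter plates: S. purpuratus egg homogenate incubated 90 min simultaneously with 0.2 nM [32P]NAADP and seven concentrations of test ligand; filtered, washed, filter-bound radioactivity counted by liquid scintillation; IC50 ± SEM with n; fold values relative to NAADP.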

Experiment [6] concerns Strongylocentrotus purpuratus. Briefly: Displacement of [32P]NAADP from NAADP receptor in Strongylocentrotus purpuratus egg homogenates incubated for 90 mins by liquid scintillation counting method relative to NAADP. An outline of the steps: as §3
Experiment [7] in a line: Activation of NAADP receptor in sea urchin egg homogenates assessed as Ca2+ release. Type of experiment: tissue-based, Echinoidea. An outline of the steps:
as §1

In experiment [8] the test system is Strongylocentrotus purpuratus. Briefly: Ratio of activation of NAADP receptor in Strongylocentrotus purpuratus egg homogenates by Ca2+ release assay to IC50 for desensitization of NAADP receptor in Strongylocentrotus purpuratus egg homogenates by Ca2+ release assay.
Experiment [9] deals with Strongylocentrotus purpuratus. As to the kind of experiment: Ratio of activation of NAADP receptor in Strongylocentrotus purpuratus egg homogenates by Ca2+ release assay to IC50 for NAADP receptor in Strongylocentrotus purpuratus egg homogenates by [32P]NAADP binding assay.

As a reminder, the EC50 is the concentration that produces a half-maximal response. The IC50 is the concentration at which inhibition is half-maximal.

The structures appear in SMILES notation. Where only a bound is given, the exact number is not on record here.

With `CC(=O)NCCCc1cc(C(=O)O)c[n+]([C@H]2O[C@@H](COP(=O)(O)OP(=O)([O-])OC[C@H]3O[C@@H](n4cnc5c(N)ncnc54)[C@H](OP(=O)(O)O)[C@@H]3O)[C@H](O)[C@@H]2O)c1`, the EC50 in experiment [1] was 41.7 µM. Further, the Ratio IC50 is 2620 in experiment [2] and 4880 in [6]. In addition, in experiment [3], the Ratio EC50 was found to be 1620. Moreover, the figures for the 50% inhibitory concentration (IC50) in experiment [4] and in [5] were 1.23 µM and 1.8 µM, respectively.

As to `[N-]=[N+]=NCCCc1cc(C(=O)O)c[n+]([C@H]2O[C@@H](COP(=O)(O)OP(=O)([O-])OC[C@H]3O[C@@H](n4cnc5c(N)ncnc54)[C@H](OP(=O)(O)O)[C@@H]3O)[C@H](O)[C@@H]2O)c1`, the EC50 in experiment [1] worked out at 30.7 µM. Besides, the Ratio IC50 in experiment [2] was determined as 97; in experiment [6] it was 152. Moreover, in [3], the Ratio EC50 came to 1190. The IC50 is 0.0456 µM in [4] and 0.0563 µM in [5].

As for `Nc1ncnc2c1ncn2[C@@H]1O[C@H](COP(=O)([O-])OP(=O)(O)OC[C@@H]2O[C@H]([n+]3cc(O)cc(C(=O)O)c3)[C@@H](O)[C@H]2O)[C@@H](O)[C@H]1OP(=O)(O)O`, the concentration giving a half-maximal response (EC50) in experiment [1] came out at 1.93 µM. The Ratio IC50 came out at 49.1 in experiment [2] and 51 in [6]. For the same compound, the Ratio EC50 in [3] amounted to 74.9. In addition, the concentration for half-maximal inhibition (IC50) in [4] amounted to 0.0231 µM; in experiment [5], 0.0189 µM.

In the case of `Nc1ncnc2c1ncn2[C@@H]1O[C@H](COP(=O)(O)OP(=O)(O)OC[C@@H]2O[C@H]([n+]3cccc(C(=O)[O-])c3)[C@@H](O)[C@H]2O)[C@@H](O)[C@H]1OP(=O)(O)O` [NICOTINIC ACID ADENINE DINUCLEOTIDE PHOSPHATE], the EC50 in experiment [1] stood at 0.0258 µM; in [7], 0.02 µM. The 50% inhibitory concentration (IC50) in [4] amounted to 0.00047 µM; in experiment [5], 0.00037 µM.

With `NCCCc1cc(C(=O)O)c[n+]([C@H]2O[C@@H](COP(=O)(O)OP(=O)([O-])OC[C@H]3O[C@@H](n4cnc5c(N)ncnc54)[C@H](OP(=O)(O)O)[C@@H]3O)[C@H](O)[C@@H]2O)c1`, the EC50 in [1] was above 1000 µM. For the same compound, the Ratio IC50 in [2] was 1.43e+06; in experiment [6], above 2e+06. Besides, the Ratio EC50 in [3] was above 33300. Also, the IC50 is 674 µM in [4] and above 1000 µM in experiment [5].

In the case of `CC(C)(C)OC(=O)NCCCc1cc(C(=O)O)c[n+]([C@H]2O[C@@H](COP(=O)(O)OP(=O)([O-])OC[C@H]3O[C@@H](n4cnc5c(N)ncnc54)[C@H](OP(=O)(O)O)[C@@H]3O)[C@H](O)[C@@H]2O)c1`, in experiment [1], the 50% effective concentration (EC50) was determined as 160 µM. The Ratio IC50 in experiment [2] was determined as 2000; in experiment [6], 8840. Also, in experiment [3], the Ratio EC50 was 6200. Moreover, the IC50 in experiment [4] is 0.942 µM; in [5], 3.27 µM.

With `[N-]=[N+]=Nc1cc(C(=O)O)c[n+]([C@H]2O[C@@H](COP(=O)(O)OP(=O)([O-])OC[C@H]3O[C@@H](n4c(Br)nc5c(N)ncnc54)[C@H](OP(=O)(O)O)[C@@H]3O)[C@H](O)[C@@H]2O)c1`, in experiment [1], the EC50 is 1360 µM. For the same compound, the Ratio IC50 in experiment [2] stood at 1220; in [6], 1000. In experiment [3], the Ratio EC50 came to 52800. For the same compound, the 50% inhibitory concentration (IC50) is 0.576 µM in experiment [4] and 0.372 µM in [5].

For `Nc1ncnc2c1nc(Br)n2[C@@H]1O[C@H](COP(=O)([O-])OP(=O)(O)OC[C@@H]2O[C@H]([n+]3cccc(C(=O)O)c3)[C@@H](O)[C@H]2O)[C@@H](O)[C@H]1OP(=O)(O)O`, in experiment [1], the EC50 came to 0.709 µM. In addition, the figures for the Ratio IC50 in [2] and in [6] were 32.6 and 42.4, respectively. For the same compound, the Ratio EC50 in [3] worked out at 27.5. Further, the half-inhibitory concentration (IC50) in [4] came to 0.0153 µM; in experiment [5], 0.0157 µM.

For `CC(=O)Nc1cc(C(=O)O)c[n+]([C@H]2O[C@@H](COP(=O)(O)OP(=O)([O-])OC[C@H]3O[C@@H](n4cnc5c(N)ncnc54)[C@H](OP(=O)(O)O)[C@@H]3O)[C@H](O)[C@@H]2O)c1`, in experiment [1], the 50% effective concentration (EC50) stood at 0.626 µM. The figures for the Ratio IC50 in experiment [2] and in experiment [6] were 45.7 and 40.5, respectively. Further, in experiment [3], the Ratio EC50 came out at 24.3. Moreover, the concentration for half-maximal inhibition (IC50) in [4] amounted to 0.0215 µM; in experiment [5] it was 0.015 µM.

Take `[N-]=[N+]=Nc1nc2c(N)ncnc2n1[C@@H]1O[C@H](COP(=O)([O-])OP(=O)(O)OC[C@@H]2O[C@H]([n+]3cccc(C(=O)O)c3)[C@@H](O)[C@H]2O)[C@@H](O)[C@H]1OP(=O)(O)O`: in experiment [1], the EC50 amounted to 0.0477 µM. Further, the Ratio IC50 in experiment [2] was determined as 1.3; in experiment [6], 1.9. In experiment [3], the Ratio EC50 stood at 1.8. Moreover, the half-inhibitory concentration (IC50) is 0.0006 µM in experiment [4] and 0.0007 µM in experiment [5].

As to `Nc1ncnc2c1ncn2[C@@H]1O[C@H](COP(=O)([O-])OP(=O)(O)OC[C@@H]2O[C@H]([n+]3cc(CCCO)cc(C(=O)O)c3)[C@@H](O)[C@H]2O)[C@@H](O)[C@H]1OP(=O)(O)O`, the half-maximal effective concentration (EC50) in [1] worked out at 4.43 µM. Moreover, the Ratio IC50 in experiment [2] came out at 260; in experiment [6] it was 132. In addition, the Ratio EC50 in experiment [3] is 172. In addition, the IC50 was 0.122 µM in [4] and 0.049 µM in [5].

As for `CSc1cc(C(=O)O)c[n+]([C@H]2O[C@@H](COP(=O)(O)OP(=O)([O-])OC[C@H]3O[C@@H](n4cnc5c(N)ncnc54)[C@H](OP(=O)(O)O)[C@@H]3O)[C@H](O)[C@@H]2O)c1`, the Ratio in experiment [8] and in experiment [9] was 100 throughout. Further, in [1], the EC50 came out at 0.151 µM. Further, the results for the Ratio IC50 in experiment [2] and in experiment [6] were 8.9 and 18.4, respectively. Further, the Ratio EC50 in experiment [3] stood at 5.9. The 50% inhibitory concentration (IC50) in experiment [4] is 0.0042 µM; in experiment [5], 0.0068 µM.

(Values after ChEMBL document CHEMBL3421619, “Nicotinic Acid Adenine Dinucleotide Phosphate Analogues Substituted on the Nicotinic Acid and Adenine Ribosides. Effects on ReceptorMediated Ca²⁺ Release” (J Med Chem, 2015).)
